# Measured values reported in ChEMBL document CHEMBL1145023, “Homology modeling of rat and human cytochrome P450 2D (CYP2D) isoforms and computational rationalization of experimental ligand-binding specificities” (J Med Chem, 2003).
# Tests used:
# Type in all cases: ADME
# Cytochrome P450 2D3 = molecular target: T1, Cytochrome P450 2D3 (Rattus norvegicus, UniProt P12938); test: Inhibition of MAMC O-dealkylation mediated by rat Cytochrome P450 2D3 expressed in Saccharomyces cerevisiae
# T1 sequence (P12938 whole entry): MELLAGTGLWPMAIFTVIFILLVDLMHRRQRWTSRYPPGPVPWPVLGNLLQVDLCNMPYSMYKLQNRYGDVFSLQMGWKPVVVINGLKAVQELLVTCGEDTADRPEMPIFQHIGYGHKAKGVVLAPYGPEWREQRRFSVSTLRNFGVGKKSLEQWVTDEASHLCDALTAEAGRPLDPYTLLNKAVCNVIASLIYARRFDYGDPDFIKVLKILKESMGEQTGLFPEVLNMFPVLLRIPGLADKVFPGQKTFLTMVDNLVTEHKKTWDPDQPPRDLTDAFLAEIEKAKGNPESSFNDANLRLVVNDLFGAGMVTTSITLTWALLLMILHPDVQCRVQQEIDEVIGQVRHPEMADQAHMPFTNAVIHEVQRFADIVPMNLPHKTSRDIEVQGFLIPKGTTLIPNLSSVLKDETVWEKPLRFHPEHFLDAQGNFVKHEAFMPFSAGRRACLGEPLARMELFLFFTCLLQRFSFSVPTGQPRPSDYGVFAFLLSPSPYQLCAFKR
# Procedure, shortened: (§1)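 Rat CYP2D isozymes are singly expressed in S. cerevisiae and used as microsomes in 100 mM phosphate, pH 7.4, at 37 °C. MAMC is 100 μM final, with or without varying inhibitor, after a 5 min preincubation. NADPH-regenerating system is added to start the reaction.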
# Cytochrome P450 2D4 = molecular target: T2, Cytochrome P450 2D4 (Rattus norvegicus, UniProt Q64680); test: Inhibition of MAMC O-dealkylation mediated by rat Cytochrome P450 2D4 expressed in Saccharomyces cerevisiae; procedure, shortened: as §1
# T2 sequence (Q64680 whole entry): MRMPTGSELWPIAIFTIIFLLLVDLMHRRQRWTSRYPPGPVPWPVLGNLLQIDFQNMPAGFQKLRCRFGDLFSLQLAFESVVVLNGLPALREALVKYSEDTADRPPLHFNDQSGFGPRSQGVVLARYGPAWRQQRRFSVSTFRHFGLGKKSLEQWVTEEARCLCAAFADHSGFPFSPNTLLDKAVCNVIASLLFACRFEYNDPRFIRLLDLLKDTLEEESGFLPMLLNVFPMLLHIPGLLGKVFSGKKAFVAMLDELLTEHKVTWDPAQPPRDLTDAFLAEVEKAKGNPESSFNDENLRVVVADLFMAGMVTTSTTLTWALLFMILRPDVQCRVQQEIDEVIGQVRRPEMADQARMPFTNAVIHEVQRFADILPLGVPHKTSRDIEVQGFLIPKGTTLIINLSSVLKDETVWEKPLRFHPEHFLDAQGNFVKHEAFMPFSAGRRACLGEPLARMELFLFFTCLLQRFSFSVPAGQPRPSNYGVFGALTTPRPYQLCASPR
# Cytochrome P450 2D1 = molecular target: T3, Cytochrome P450 2D1 (Rattus norvegicus, UniProt P10633); test: Inhibition of MAMC O-dealkylation mediated by rat Cytochrome P450 2D1 expressed in Saccharomyces cerevisiae
# T3 sequence (P10633 whole entry): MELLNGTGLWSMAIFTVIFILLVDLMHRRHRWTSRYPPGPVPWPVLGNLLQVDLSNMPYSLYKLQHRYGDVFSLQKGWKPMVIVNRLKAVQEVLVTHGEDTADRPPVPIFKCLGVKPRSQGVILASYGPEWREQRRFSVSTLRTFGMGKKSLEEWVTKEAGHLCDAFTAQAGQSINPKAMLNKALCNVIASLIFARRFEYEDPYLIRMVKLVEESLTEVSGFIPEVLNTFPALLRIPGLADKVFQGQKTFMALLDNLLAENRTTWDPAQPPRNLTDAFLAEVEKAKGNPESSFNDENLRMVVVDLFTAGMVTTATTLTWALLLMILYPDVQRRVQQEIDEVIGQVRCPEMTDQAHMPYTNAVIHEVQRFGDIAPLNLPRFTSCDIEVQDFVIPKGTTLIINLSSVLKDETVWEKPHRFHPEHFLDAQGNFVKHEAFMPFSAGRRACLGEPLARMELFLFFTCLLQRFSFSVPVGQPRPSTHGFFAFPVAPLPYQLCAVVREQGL
# Procedure, shortened: as §1, with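 “°C. Enzyme concentrations are 52.0 nM (2D1), 3.1 nM (2D2), 3.6 nM (2D3) and 21.9 nM (2D4).” for “°C.”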
# Cytochrome P450 2D6 = Cytochrome P450 2D6 (Homo sapiens, UniProt P10635); test: Inhibition of MAMC O-dealkylation mediated by human Cytochrome P450 2D6 expressed in human lymphoblastoid cell line
# Procedure, shortened: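 Human CYP2D6 (1 nM) competition run as a microplate-reader fluorescence assay. MAMC is the substrate at 10 μM final, with and without a range of inhibitor concentrations. IC50 is obtained by nonlinear least-squares one-site competition fitting.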
# Cytochrome P450 2D26 = molecular target: T4, Cytochrome P450 2D26 (Rattus norvegicus, UniProt P10634); test: Inhibition of MAMC O-dealkylation mediated by rat Cytochrome P450 2D2 expressed in Saccharomyces cerevisiae; procedure, shortened: as §1
# T4 sequence (P10634 whole entry): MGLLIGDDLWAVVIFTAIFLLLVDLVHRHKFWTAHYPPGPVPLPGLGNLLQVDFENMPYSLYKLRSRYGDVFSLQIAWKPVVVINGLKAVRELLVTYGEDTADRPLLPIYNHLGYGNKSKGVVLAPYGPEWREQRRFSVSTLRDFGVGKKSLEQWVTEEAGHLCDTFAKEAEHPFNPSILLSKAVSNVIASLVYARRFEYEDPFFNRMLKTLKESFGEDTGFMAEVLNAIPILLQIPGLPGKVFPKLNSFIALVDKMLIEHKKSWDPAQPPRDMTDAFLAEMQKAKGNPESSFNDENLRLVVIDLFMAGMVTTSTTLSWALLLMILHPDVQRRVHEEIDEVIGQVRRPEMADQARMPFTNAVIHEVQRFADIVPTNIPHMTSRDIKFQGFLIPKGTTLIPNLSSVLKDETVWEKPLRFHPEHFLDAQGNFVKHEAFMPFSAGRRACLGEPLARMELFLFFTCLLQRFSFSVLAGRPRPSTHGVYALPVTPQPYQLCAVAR
# Chain of Cytochrome P450 2D6 (P10635 whole entry): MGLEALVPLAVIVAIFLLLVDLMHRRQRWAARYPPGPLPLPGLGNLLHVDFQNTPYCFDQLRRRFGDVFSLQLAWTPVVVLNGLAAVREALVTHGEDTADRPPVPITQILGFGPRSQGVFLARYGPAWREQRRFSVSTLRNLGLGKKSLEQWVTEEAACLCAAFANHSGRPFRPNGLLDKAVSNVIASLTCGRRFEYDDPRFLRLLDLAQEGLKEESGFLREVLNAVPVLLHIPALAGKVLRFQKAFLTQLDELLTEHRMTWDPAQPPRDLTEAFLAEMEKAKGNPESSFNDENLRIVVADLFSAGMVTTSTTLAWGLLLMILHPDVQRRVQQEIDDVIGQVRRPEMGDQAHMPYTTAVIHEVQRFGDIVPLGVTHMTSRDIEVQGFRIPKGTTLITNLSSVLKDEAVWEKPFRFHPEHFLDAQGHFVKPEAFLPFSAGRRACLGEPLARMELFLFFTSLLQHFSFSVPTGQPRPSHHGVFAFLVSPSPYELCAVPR
Compound,IC50 (Cytochrome P450 2D3) [µM],IC50 (Cytochrome P450 2D4) [µM],IC50 (Cytochrome P450 2D1) [µM],IC50 (Cytochrome P450 2D6) [µM],IC50 (Cytochrome P450 2D26) [µM]
C=C[C@H]1C[N@@]2CC[C@H]1C[C@@H]2[C@@H](O)c1ccnc2ccc(OC)cc12 [QUINIDINE],26.9,47.2,19.9,–,–
COc1ccc2c(CN(C)C)cc(=O)oc2c1,862,1180,329,74.2,307
[H]/N=C(/N)N/C(=N/[H])NCCc1ccccc1 [PHENFORMIN],1930,833,–,27,45.4
C=C[C@H]1C[N@@]2CC[C@H]1C[C@H]2[C@H](O)c1ccnc2ccc(OC)cc12 [QUININE],12,1.7,46.5,–,–
COc1ccc2c(c1)[C@]13CCCC[C@@H]1[C@H](C2)N(C)CC3 [DEXTROMETHORPHAN],18.6,136,264,1.8,5.6
N=C(N)N1CCc2ccccc2C1 [DEBRISOQUIN],1750,747,529,23.8,107
CC(C)NC[C@@H](O)COc1cccc2ccccc12 [DEXPROPRANOLOL],155,117,182,–,0.42
CC(C)NC[C@H](O)COc1cccc2ccccc12 [LEVOPROPRANOLOL],172,133,571,–,0.35
CNCCC=C1c2ccccc2CCc2ccccc21 [NORTRIPTYLINE],14.2,19.3,204,2.3,1.9
COc1ccc2c3c1O[C@H]1[C@@H](O)C=C[C@H]4[C@@H](C2)N(C)CC[C@@]341 [CODEINE],4090,2220,1320,–,238
